Measurements from ChEMBL document CHEMBL1799953, “Backbone cyclic peptide inhibitors of protein kinase B (PKB/Akt)” (J Med Chem, 2011).
*1 amine or outer side, *2 acyl side, *3 side chain or, on linkers, in order; H or OH if unused. Where a SMILES comes first, the peptide text is derived from it. Bridges are numbered along the chain shown (N, C = ends). [ ]: non-standard residue; d: D form. N(6-aminohexyl)Gly = O=C(CN(CCCCCCN[*:3])[*:1])[*:2]; NGly(3-aminopropyl) = O=C(CN(CCCN[*:3])[*:1])[*:2]; N(2-Aminoethyl)Gly = O=C(CN(CCN[*:3])[*:1])[*:2]; Gly(N-(CH2)6NH2) = NCCCCCCNCC(=O)O; Gly(N-2-aminoethyl) = NCCNCC(=O)O; Gly(N(CH2)3NH2) = NCCCNCC(=O)O; hLeu = CC(C)CC[C@H](N)C(=O)O; Nva = CCC[C@H](N)C(=O)O; Dap = NC[C@H](N)C(=O)O; CO = O=C([*:1])[*:2]; Nlys = NCCCCNCC(=O)O

Legend:
[1] = biological target: T1, RAC-alpha serine/threonine-protein kinase (Homo sapiens, UniProt P31749); experiment: Inhibition of Akt using RPRTSSF peptide and [gamma32]ATP at 0.625 uM by cell-free radioactive assay relative to control
T1 sequence (P31749 whole entry): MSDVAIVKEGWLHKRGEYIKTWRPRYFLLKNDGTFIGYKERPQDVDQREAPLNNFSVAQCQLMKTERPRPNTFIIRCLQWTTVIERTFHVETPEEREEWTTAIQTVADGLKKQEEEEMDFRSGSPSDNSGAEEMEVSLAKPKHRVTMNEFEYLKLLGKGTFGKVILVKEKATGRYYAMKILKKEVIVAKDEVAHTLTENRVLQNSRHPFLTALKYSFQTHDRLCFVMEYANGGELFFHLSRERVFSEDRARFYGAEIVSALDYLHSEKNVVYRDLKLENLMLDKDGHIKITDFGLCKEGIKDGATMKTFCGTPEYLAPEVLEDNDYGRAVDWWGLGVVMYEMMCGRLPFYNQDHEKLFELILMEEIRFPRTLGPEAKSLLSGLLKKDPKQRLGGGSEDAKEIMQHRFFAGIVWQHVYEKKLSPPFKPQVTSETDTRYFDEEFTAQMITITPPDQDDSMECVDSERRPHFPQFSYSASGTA

[2] = biological target: T1, RAC-alpha serine/threonine-protein kinase; experiment: Inhibition of Akt using RPRTSSF peptide and [gamma32]ATP by cell-free radioactive assay
Summary of the method: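 Same reaction: HisΔPHPKBEEEFlag (0.005 units), 50 mM Hepes pH 7.4, 0.1 mM EGTA, 0.1% 2-mercaptoethanol, 10 mM magnesium acetate, 3 μM RPRTSSF, 10 μM [γ32P]ATP. Peptide stock concentration determined by UV spectrophotometry; reference peptide run in every assay.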

[3] = biological target: T1, RAC-alpha serine/threonine-protein kinase; experiment: Inhibition of Akt using RPRTSSF peptide and [gamma32]ATP at 5 uM by cell-free radioactive assay relative to control
Summary of the method: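 Cell-free 32P kinase assay: HisΔPHPKBEEEFlag (0.005 units, one-step Ni-NTA partial purification), 50 mM Hepes pH 7.4, 0.1 mM EGTA, 0.1% 2-mercaptoethanol, 10 mM magnesium acetate, 3 μM RPRTSSF substrate, 10 μM [γ32P]ATP (1 μCi/well). Inhibitor at 5 μM. Activity loss expressed as percent of uninhibited reaction.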

Compound | inhibition [1] [%] | IC50 [2] [nM] | inhibition [3] [%]
CCC[C@H](NC(=O)[C@H](CCCNC(=N)N)NC(=O)CN(CCCCN)C(=O)[C@@H](N)CCCNC(=N)N)C(=O)N[C@@H](Cc1ccc(O)cc1)C(=O)N[C@@H](CN)C(=O)N[C@@H](CCC(C)C)C(=O)N(CCCN)CC(N)=O (H-R[Nlys]R[Nva]Y[Dap][hLeu][Gly(N(CH2)3NH2)]-NH2) | 91 | 150 | 
CCC[C@H](NC(=O)[C@H](CCCNC(=N)N)NC(=O)CN(CCCCN)C(=O)[C@@H](N)CCCNC(=N)N)C(=O)N[C@@H](Cc1ccc(O)cc1)C(=O)N[C@@H](CN)C(=O)N[C@@H](CCC(C)C)C(=O)N(CCCCCCN)CC(N)=O (H-R[Nlys]R[Nva]Y[Dap][hLeu][Gly(N-(CH2)6NH2)]-NH2) | 60 |  | 
CCC[C@H](NC(=O)[C@H](CCCNC(=N)N)NC(=O)CN(CCCCN)C(=O)[C@@H](N)CCCNC(=N)N)C(=O)N[C@@H](Cc1ccc(O)cc1)C(=O)N[C@@H](CN)C(=O)N[C@@H](CCC(C)C)C(=O)N(CCN)CC(N)=O (H-R[Nlys]R[Nva]Y[Dap][hLeu][Gly(N-2-aminoethyl)]-NH2) | 84 |  | 
CCC[C@H](NC(=O)[C@H](CCCNC(=N)N)NC(=O)CN(CCCCCCN)C(=O)[C@@H](N)CCCNC(=N)N)C(=O)N[C@@H](Cc1ccc(O)cc1)C(=O)N[C@@H](CN)C(=O)N[C@@H](CCC(C)C)C(=O)N(CCCCN)CC(N)=O (H-R[Gly(N-(CH2)6NH2)]R[Nva]Y[Dap][hLeu][Nlys]-NH2) | 88 |  | 
CCC[C@H](NC(=O)[C@H](CCCNC(=N)N)NC(=O)CN(CCN)C(=O)[C@@H](N)CCCNC(=N)N)C(=O)N[C@@H](Cc1ccc(O)cc1)C(=O)N[C@@H](CN)C(=O)N[C@@H](CCC(C)C)C(=O)N(CCN)CC(N)=O (H-R[Gly(N-2-aminoethyl)]R[Nva]Y[Dap][hLeu][Gly(N-2-aminoethyl)]-NH2) | 57 |  | 
CCC[C@H](NC(=O)[C@H](CCCNC(=N)N)NC(=O)[C@@H]1CCCN1C(=O)[C@@H](N)CCCNC(=N)N)C(=O)N[C@@H](Cc1ccc(O)cc1)C(=O)N[C@@H](CN)C(=O)N[C@@H](CCC(C)C)C(N)=O | 36 |  | 
CCC[C@@H]1NC(=O)[C@H](CCCNC(=N)N)NC(=O)CN(C(=O)[C@@H](N)CCCNC(=N)N)CCCCCCNC(=O)NCCCN(CC(N)=O)C(=O)[C@H](CCC(C)C)NC(=O)[C@H](CN)NC(=O)[C@H](Cc2ccc(O)cc2)NC1=O (H-R[N(6-aminohexyl)Gly]R[Nva]Y[Dap][hLeu][NGly(3-aminopropyl)]-NH2; linker 2-8 via CO) |  | 160 | 100
CCC[C@H](NC(=O)[C@H](CCCNC(=N)N)NC(=O)CN(CCN)C(=O)[C@@H](N)CCCNC(=N)N)C(=O)N[C@@H](Cc1ccc(O)cc1)C(=O)N[C@@H](CN)C(=O)N[C@@H](CCC(C)C)C(=O)N(CCCCN)CC(N)=O (H-R[Gly(N-2-aminoethyl)]R[Nva]Y[Dap][hLeu][Nlys]-NH2) | 84 |  | 
CCC[C@@H]1NC(=O)[C@H](CCCNC(=N)N)NC(=O)CNCCNC(=O)NCCN(CC(N)=O)C(=O)[C@H](CCC(C)C)NC(=O)[C@H](CN)NC(=O)[C@H](Cc2ccc(O)cc2)NC1=O (H-[N(2-Aminoethyl)Gly]R[Nva]Y[Dap][hLeu][N(2-Aminoethyl)Gly]-NH2; linker 1-7 via CO) | 64 | 390 | 
CCC[C@H](NC(=O)[C@H](CCCNC(=N)N)NC(=O)CN(CCCCCCN)C(=O)[C@@H](N)CCCNC(=N)N)C(=O)N[C@@H](Cc1ccc(O)cc1)C(=O)N[C@@H](CN)C(=O)N[C@@H](CCC(C)C)C(=O)N(CCN)CC(N)=O (H-R[Gly(N-(CH2)6NH2)]R[Nva]Y[Dap][hLeu][Gly(N-2-aminoethyl)]-NH2) | 83 |  | 
CCC[C@@H]1NC(=O)[C@H](CCCNC(=N)N)NC(=O)CNCCCCCCNC(=O)NCCN(CC(N)=O)C(=O)[C@H](CCC(C)C)NC(=O)[C@H](CN)NC(=O)[C@H](Cc2ccc(O)cc2)NC1=O (H-[N(6-aminohexyl)Gly]R[Nva]Y[Dap][hLeu][N(2-Aminoethyl)Gly]-NH2; linker 1-7 via CO) | 26 |  | 
CCC[C@H](NC(=O)[C@H](CCCNC(=N)N)NC(=O)CN(CCCN)C(=O)[C@@H](N)CCCNC(=N)N)C(=O)N[C@@H](Cc1ccc(O)cc1)C(=O)N[C@@H](CN)C(=O)N[C@@H](CCC(C)C)C(=O)N(CCCCCCN)CC(N)=O (H-R[Gly(N(CH2)3NH2)]R[Nva]Y[Dap][hLeu][Gly(N-(CH2)6NH2)]-NH2) | 51 |  | 
CCC[C@H](NC(=O)[C@H](CCCNC(=N)N)NC(=O)CN(CCN)C(=O)[C@@H](N)CCCNC(=N)N)C(=O)N[C@@H](Cc1ccc(O)cc1)C(=O)N[C@@H](CN)C(=O)N[C@@H](CCC(C)C)C(=O)N(CCCCCCN)CC(N)=O (H-R[Gly(N-2-aminoethyl)]R[Nva]Y[Dap][hLeu][Gly(N-(CH2)6NH2)]-NH2) | 42 |  | 
CCC[C@H](NC(=O)[C@H](CCCNC(=N)N)NC(=O)CN(CCCCCCN)C(=O)[C@@H](N)CCCNC(=N)N)C(=O)N[C@@H](Cc1ccc(O)cc1)C(=O)N[C@@H](CN)C(=O)N[C@@H](CCC(C)C)C(=O)N(CCCCCCN)CC(N)=O (H-R[Gly(N-(CH2)6NH2)]R[Nva]Y[Dap][hLeu][Gly(N-(CH2)6NH2)]-NH2) | 57 |  | 
CCC[C@@H]1NC(=O)[C@H](CCCNC(=N)N)NC(=O)CN(C(=O)[C@@H](N)CCCNC(=N)N)CCCNC(=O)NCCCCCCN(CC(N)=O)C(=O)[C@H](CCC(C)C)NC(=O)[C@H](CN)NC(=O)[C@H](Cc2ccc(O)cc2)NC1=O (H-R[NGly(3-aminopropyl)]R[Nva]Y[Dap][hLeu][N(6-aminohexyl)Gly]-NH2; linker 2-8 via CO) |  | 320 | 100
CCC[C@H](NC(=O)[C@H](CCCNC(=N)N)NC(=O)CN(CCCN)C(=O)[C@@H](N)CCCNC(=N)N)C(=O)N[C@@H](Cc1ccc(O)cc1)C(=O)N[C@@H](CN)C(=O)N[C@@H](CCC(C)C)C(=O)N(CCN)CC(N)=O (H-R[Gly(N(CH2)3NH2)]R[Nva]Y[Dap][hLeu][Gly(N-2-aminoethyl)]-NH2) | 76 |  | 
CCC[C@@H]1NC(=O)[C@H](CCCNC(=N)N)NC(=O)CN(C(=O)[C@@H](N)CCCNC(=N)N)CCNC(=O)NCCCN(CC(N)=O)C(=O)[C@H](CCC(C)C)NC(=O)[C@H](CN)NC(=O)[C@H](Cc2ccc(O)cc2)NC1=O (H-R[N(2-Aminoethyl)Gly]R[Nva]Y[Dap][hLeu][NGly(3-aminopropyl)]-NH2; linker 2-8 via CO) |  | 920 | 98
CCC[C@H](NC(=O)[C@H](CCCNC(=N)N)NC(=O)CN(CCN)C(=O)[C@@H](N)CCCNC(=N)N)C(=O)N[C@@H](Cc1ccc(O)cc1)C(=O)N[C@@H](CN)C(=O)N[C@@H](CCC(C)C)C(=O)N(CCCN)CC(N)=O (H-R[Gly(N-2-aminoethyl)]R[Nva]Y[Dap][hLeu][Gly(N(CH2)3NH2)]-NH2) | 76 |  | 
CCC[C@@H]1NC(=O)[C@H](CCCNC(=N)N)NC(=O)CN(C(=O)[C@@H](N)CCCNC(=N)N)CCNC(=O)NCCCCCCN(CC(N)=O)C(=O)[C@H](CCC(C)C)NC(=O)[C@H](CN)NC(=O)[C@H](Cc2ccc(O)cc2)NC1=O (H-R[N(2-Aminoethyl)Gly]R[Nva]Y[Dap][hLeu][N(6-aminohexyl)Gly]-NH2; linker 2-8 via CO) |  | 290 | 100
CCC[C@@H]1NC(=O)[C@H](CCCNC(=N)N)NC(=O)CNCCCCNC(=O)NCCN(CC(N)=O)C(=O)[C@H](CCC(C)C)NC(=O)[C@H](CN)NC(=O)[C@H](Cc2ccc(O)cc2)NC1=O (H-[Nlys]R[Nva]Y[Dap][hLeu][N(2-Aminoethyl)Gly]-NH2; linker 1-7 via CO) | 32 |  | 
